In ChEMBL document CHEMBL1795212, “Synthesis and in vitro antimalarial activity of tetraoxane-amine/amide conjugates” (Eur J Med Chem, 2011):

Assays:
[1] = Selectivity index, IC50 for african green monkey Vero cells to IC50 for Plasmodium falciparum D6; assay type: functional
Summary of the method: (§1)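 Selectivity index is the cytotoxicity IC50 in Vero cells divided by the antimalarial IC50 against the stated P. falciparum clone (D6 or W2).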

[2] = Selectivity index, IC50 for african green monkey Vero cells to IC50 for Plasmodium falciparum W2; assay type: functional; summary of the method: as §1
Vero = assay: Cytotoxicity against african green monkey Vero cells at 12.5 uM; assay type: cell-based; conditions: chlorocebus sabaeus
Summary of the method: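 Mammalian kidney Vero cells screened in vitro for cytotoxicity, in parallel with the antimalarial screen, up to a highest concentration of 12.5.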

Plasmodium falciparum [3] = assay: Antimalarial activity against Plasmodium falciparum W2 assessed as plasmodial LDH activity after 72 hrs; assay type: functional, organism-based
Summary of the method: (§2)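 P. falciparum D6 (chloroquine-sensitive) and W2 (chloroquine-resistant) clones screened in vitro alongside Vero cytotoxicity, up to a highest concentration of 12.5; IC50 determined.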

Plasmodium falciparum [4] = assay: Antimalarial activity against Plasmodium falciparum D6 assessed as plasmodial LDH activity after 72 hrs; assay type: functional, organism-based; summary of the method: as §2
[5] = Plasmodium falciparum, W2, 72 h, read-out: IC50
[6] = Plasmodium falciparum, D6, 72 h, read-out: IC50

Structure (SMILES)	Ratio IC50 [1]	Ratio IC50 [2]	Activity (Vero)	IC50 (Plasmodium falciparum [3]; [5]) [µM]	IC50 (Plasmodium falciparum [4]; [6]) [µM]	IC50 (Plasmodium falciparum [3])	IC50 (Plasmodium falciparum [4])
O=Cc1ccc(C2OOC(c3ccccc3)OO2)cc1 (stereo not given)	>1.3	>1	Non-toxic	> 17.5	13.2	–	–
Cc1cccc(C2OOC(c3ccc(C=O)cc3)OO2)c1 (stereo not given)	–	–	Non-toxic	–	–	Not Active	Not Active
Cc1ccccc1C1OOC(c2ccc(C=O)cc2)OO1 (stereo not given)	–	–	Non-toxic	–	–	Not Active	Not Active
CCc1ccc(C2OOC(c3ccc(C=O)cc3)OO2)cc1 (stereo not given)	>1.4	>2.6	Non-toxic	5.99	10.9	–	–
CC(C)c1ccc(C2OOC(c3ccc(C=O)cc3)OO2)cc1 (stereo not given)	>2.2	>4.9	Non-toxic	3.11	6.99	–	–
Cc1ccc(C2OOC(c3ccc(/C=N/C4CCCCC4)cc3)OO2)cc1 (stereo not given)	>6.8	>7	Non-toxic	1.85	1.9	–	–
Cc1ccc(C2OOC(c3ccc(/C=N\c4ccccc4)cc3)OO2)cc1 (stereo not given)	>1.7	>2.4	Non-toxic	5.53	7.74	–	–
Cc1ccc(C2OOC(c3ccc(/C=N/Cc4ccccc4)cc3)OO2)cc1 (stereo not given)	>2.6	>2	Non-toxic	6.4	4.8	–	–
Cc1ccc(C2OOC(c3ccc(/C=N/CCc4ccccc4)cc3)OO2)cc1 (stereo not given)	>7.9	>8.2	Non-toxic	1.49	1.54	–	–
Cc1ccc(C2OOC(c3ccc(/C=N\c4ccc(Cl)cc4)cc3)OO2)cc1 (stereo not given)	>8.2	>8.2	Non-toxic	1.46	1.46	–	–
Cc1ccc(C2OOC(c3ccc(/C=N\c4ccc(Br)cc4)cc3)OO2)cc1 (stereo not given)	>1.4	>2.6	Non-toxic	4.09	7.95	–	–
Cc1ccc(C2OOC(c3ccc(/C=N\c4ccccc4S)cc3)OO2)cc1 (stereo not given)	>1.8	>2.4	Non-toxic	5.08	6.86	–	–
Cc1ccc(C2OOC(c3ccc(/C=N\CCO)cc3)OO2)cc1 (stereo not given)	>5.1	>6.1	Non-toxic	2.37	2.82	–	–
Cc1ccc(C2OOC(c3ccc(/C=N\N)cc3)OO2)cc1 (stereo not given)	>9	>9	Non-toxic	1.26	2.59	–	–
Cc1ccc(C2OOC(c3ccc(CNCc4ccccc4)cc3)OO2)cc1 (stereo not given)	>3.7	>3.7	Non-toxic	3.44	3.44	–	–
Cc1ccc(C2OOC(c3ccc(CNCCc4ccccc4)cc3)OO2)cc1 (stereo not given)	>1.6	>1.9	Non-toxic	6.39	7.67	–	–
Cc1ccc(C2OOC(c3ccc(CNc4ccccc4S)cc3)OO2)cc1 (stereo not given)	>5.5	>7.6	Non-toxic	1.59	2.19	–	–
OCc1ccc(C2OOC(c3ccccc3)OO2)cc1 (stereo not given)	>5.6	>9.5	Non-toxic	1.82	3.09	–	–
Cc1ccc(C2OOC(c3ccc(CO)cc3)OO2)cc1 (stereo not given)	>9	>6.8	Non-toxic	2.42	1.83	–	–
Cc1cccc(C2OOC(c3ccc(CO)cc3)OO2)c1 (stereo not given)	>12.9	>11.9	Non-toxic	1.38	1.28	–	–
Cc1ccccc1C1OOC(c2ccc(CO)cc2)OO1 (stereo not given)	>7.7	>8.7	Non-toxic	1.9	2.15	–	–
CCc1ccc(C2OOC(c3ccc(CO)cc3)OO2)cc1 (stereo not given)	9.9	14.4	Non-toxic	1.09	1.58	–	–
CC(C)c1ccc(C2OOC(c3ccc(CO)cc3)OO2)cc1 (stereo not given)	>7.4	>7.9	Non-toxic	1.89	2.02	–	–
Cc1ccc(C2OOC(c3ccc(COS(C)(=O)=O)cc3)OO2)cc1 (stereo not given)	>1.7	>1.6	Non-toxic	8.18	7.64	–	–
CCc1ccc(C2OOC(c3ccc(COS(C)(=O)=O)cc3)OO2)cc1 (stereo not given)	>2.5	>3.2	Non-toxic	3.94	4.99	–	–

Structure (SMILES)	Ratio IC50 [1]	Ratio IC50 [2]	Activity (Vero)	IC50 (Plasmodium falciparum [3]; [5]) [µM]	IC50 (Plasmodium falciparum [4]; [6]) [µM]	IC50 (Plasmodium falciparum [3])	IC50 (Plasmodium falciparum [4])
Cc1ccc(C2OOC(c3ccc(CNc4ccccc4)cc3)OO2)cc1 (stereo not given)	>7.1	>8.2	Non-toxic	1.59	1.84	–	–
Cc1ccc(C2OOC(c3ccc(CNc4cccc5ccccc45)cc3)OO2)cc1 (stereo not given)	–	–	Non-toxic	–	–	Not Active	Not Active
Cc1ccc(C2OOC(c3ccc(CN(C)c4ccccc4)cc3)OO2)cc1 (stereo not given)	>8.4	>6	Non-toxic	2.11	1.51	–	–
Cc1ccc(NCc2ccc(C3OOC(c4ccc(C)cc4)OO3)cc2)cc1 (stereo not given)	–	–	Non-toxic	–	–	Not Active	Not Active
Cc1ccc(C2OOC(c3ccc(CNc4cccc(C)c4)cc3)OO2)cc1 (stereo not given)	>4.8	>5.3	Non-toxic	2.38	2.64	–	–
Cc1ccc(C2OOC(c3ccc(CNc4ccccc4C)cc3)OO2)cc1 (stereo not given)	–	–	Non-toxic	–	–	Not Active	Not Active
Cc1ccc(C2OOC(c3ccc(CNc4c(C)cccc4C)cc3)OO2)cc1 (stereo not given)	>8.2	>8.4	Non-toxic	1.45	1.48	–	–
CCc1ccc(NCc2ccc(C3OOC(c4ccc(C)cc4)OO3)cc2)cc1 (stereo not given)	>3.7	>5.2	Non-toxic	2.35	3.32	–	–
Cc1ccc(C2OOC(c3ccc(CNc4ccc(C(C)C)cc4)cc3)OO2)cc1 (stereo not given)	>4.9	>3.7	Non-toxic	3.2	2.39	–	–
CCCc1ccc(NCc2ccc(C3OOC(c4ccc(C)cc4)OO3)cc2)cc1 (stereo not given)	>2.3	>2.8	Non-toxic	4.19	5.67	–	–
Cc1ccc(C2OOC(c3ccc(CNc4ccc(F)cc4)cc3)OO2)cc1 (stereo not given)	>6	>5.3	Non-toxic	2.35	2.09	–	–
Cc1ccc(C2OOC(c3ccc(CNc4cccc(F)c4)cc3)OO2)cc1 (stereo not given)	>5.1	>6.8	Non-toxic	1.83	2.46	–	–
Cc1ccc(C2OOC(c3ccc(CNc4ccccc4F)cc3)OO2)cc1 (stereo not given)	>6.6	>6.8	Non-toxic	1.83	1.88	–	–
Cc1ccc(C2OOC(c3ccc(CNc4ccc(Cl)cc4)cc3)OO2)cc1 (stereo not given)	>6.8	>7	Non-toxic	1.7	1.79	–	–
Cc1ccc(C2OOC(c3ccc(CNc4cccc(Cl)c4)cc3)OO2)cc1 (stereo not given)	–	–	Non-toxic	–	–	Not Active	Not Active
Cc1ccc(C2OOC(c3ccc(CNc4ccccc4Cl)cc3)OO2)cc1 (stereo not given)	>4.8	>4.3	Non-toxic	2.76	2.51	–	–
Cc1ccc(C2OOC(c3ccc(CNc4cc(Cl)c(Cl)cc4Cl)cc3)OO2)cc1 (stereo not given)	>1.2	>1.6	Non-toxic	6.42	8.57	–	–
CCc1ccc(C2OOC(c3ccc(C(=O)O)cc3)OO2)cc1 (stereo not given)	–	–	Non-toxic	–	–	Not Active	Not Active
Cc1ccc(C2OOC(c3ccc(C(=O)NCCO)cc3)OO2)cc1 (stereo not given)	–	–	Non-toxic	–	–	Not Active	Not Active
Cc1ccc(C2OOC(c3ccc(C(=O)NCCCO)cc3)OO2)cc1 (stereo not given)	–	–	Non-toxic	–	–	Not Active	Not Active
Cc1ccc(C2OOC(c3ccc(C(=O)NCCCCCCO)cc3)OO2)cc1 (stereo not given)	–	–	Non-toxic	–	–	Not Active	Not Active
CCCCNC(=O)c1ccc(C2OOC(c3ccc(C)cc3)OO2)cc1 (stereo not given)	–	–	Non-toxic	–	–	Not Active	Not Active
CCCCCNC(=O)c1ccc(C2OOC(c3ccc(CC)cc3)OO2)cc1 (stereo not given)	–	–	Non-toxic	–	–	Not Active	Not Active
Cc1ccc(C2OOC(c3ccc(C=O)cc3)OO2)cc1 (stereo not given)	–	–	Non-toxic	–	–	Not Active	Not Active
CCN(CC)CCCC(C)Nc1ccnc2cc(Cl)ccc12 (stereo not given) [CHLOROQUINE]	–	–	Non-toxic	–	–	–	–
